Assay results published in article PMC10247892 (Biomedicine & Pharmacotherapy, 2023).
Like-named read-outs stand apart in the source and are kept apart here.

How the values were obtained:
[1] = Cytotoxicity assay; format: cell-based; conditions: human, MRC-5 cells
[2] = system: MRC-5 cells; experiment: Cytotoxicity assay; format: cell-based; conditions: read-out: CC50 ± SD, MTT, 24 h
[3] = system: HCoV-229E; experiment: Antiviral activity against HCoV-229E in MRC-5 cells; format: cell-based, human coronavirus 229E; conditions: for IC50: read-out: IC50 ± SD
How it was run: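 MRC-5 cells were seeded at 20,000/well in duplicate per drug and condition and grown to 80 % confluency. Virus was adsorbed at MOI 0.1 PFU/cell in FBS-free DMEM for 1 h at 37 °C, then removed. Serial dilutions of test compound in 1 % FBS DMEM were added for 24 h, at doses below MTT-determined cytotoxicity. Cells were fixed with PFA, saponin-permeabilised and stained with anti-N antibody, Alexa 488 secondary and DAPI, then imaged by widefield fluorescence. Infection was normalised to the untreated infected control (100 %). IC50 came from a nonlinear dose-effect fit. Three replicate experiments.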

[4] = system: Vero E6 cells; conditions: uninfected Vero E6 cells, 3 days
[5] = system: SARS-CoV-2; experiment: TEM of Vero E6 cells infected with SARS-CoV-2; format: cell-based; conditions: infected Vero E6, highest concentration (HβCD 20 mM), 48 hpi
How it was run: (§1)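 Mock- or virus-infected Vero E6 monolayers were kept without or with two concentrations of test compound (0.16 mM or 20 mM for the cyclodextrin shown). At 48 h they were fixed with 4 % PFA plus 1 % glutaraldehyde in PBS for 2 h at RT. Samples were pelleted, post-fixed on ice in osmium tetroxide/potassium ferrocyanide, acetone-dehydrated and epoxy-embedded. At least 100 cells per condition were examined by TEM.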

[6] = system: SARS-CoV-2; format: cell-based; conditions: Vero E6 cells
[7] = system: Vero E6 cells; experiment: TEM of mock-infected Vero E6 cells; format: cell-based; conditions: Vero E6, lower or only dose (HβCD 0.16 mM, phytol 50 µM), 48 h
How it was run: as §1

[8] = system: SARS-CoV-2 Spike pseudovirus; format: cell-based
[9] = Human coronavirus 229E, MRC5, 24 h
[10] = HCoV229E, MRC-5 cells, MOI 0.1, 24 h

C=C1CC/C=C(\C)CC[C@@H]2[C@@H]1CC2(C)C [(-)-Trans-Caryophyllene]
CC50 at 24 h [1]: 1840 µM

Nc1ccc(C(=O)NCC(=O)O)cc1 [Aminohipurric]
CC50 [2]: < 10000 µM

O=c1c(O)c(-c2ccc(O)c(O)c2)oc2cc(O)cc(O)c12 [Quercetin]
Inhibition of HCoV-229E infection (in words) ([3]; MRC-5 cells): inhibit 229E virus

CC1=CC[C@@H](C(C)(C)O)CC1 [Alpha-terpineol]
CC50 at 24 h [1]: 1060 µM
IC50 [3, 9]: 382 ± 107 µM

C=C(C)[C@H]1CC=C(C)CC1 [R-(+)-Limonene]
CC50 [2]: 1910 µM

Phytol
First cytotoxic conc. [4]: 100 to 200 µM
CC50 [2]: 56.2 µM
Effect on infected cells by TEM (in words) [5]: clear signs of cytopathic effect
IC50 [3, 10]: 18.6 ± 6.9 µM
Antiviral activity against SARS-CoV-2 (in words) [6]: had antiviral activity
Alterations in mock-infected cells by TEM (in words) [7]: did not cause significant alterations

C[C@H]1O[C@@H](O[C@H]2[C@@H](O)C[C@H](O[C@H]3[C@@H](O)C[C@H](O[C@H]4CC[C@@]5(C)[C@H](CC[C@@H]6[C@@H]5C[C@@H](O)[C@]5(C)[C@@H](C7=CC(=O)OC7)CC[C@]65O)C4)O[C@@H]3C)O[C@@H]2C)C[C@H](O)[C@@H]1O [Digoxin]
Inhibition of HCoV-229E infection (in words) ([3]; MRC-5 cells): inhibit 229E virus

C=C1CC[C@H]2C(=C)CC[C@H]3C(=C)C(=O)O[C@@H]3[C@@H]12 [Dehydrocostus lactone]
First cytotoxic conc. [4]: 100 µM
CC50 at 24 h [1]: 39.1 µM
IC50 [3, 9]: 4.2 ± 1.8 µM

CC1=CCC(=C(C)C)CC1 [Terpinolene]
First cytotoxic conc. [4]: 10000 µM
CC50 at 24 h [1]: 69000 µM
IC50 [3, 9]: 8000 ± 2200 µM

N[C@@H](Cc1ccccc1)C(=O)O [L-Phenilalanine]
CC50 [2]: < 10000 µM

CC1=C(C(=O)OC2CCCCC2)C(c2ccc([N+](=O)[O-])cc2)C2=C(CC(C)(C)CC2=O)N1 (stereo not drawn) [FLI 06]
First cytotoxic conc. [4]: 4 to 6.25 µM
CC50 [2]: > 50 µM
IC50 [3, 10]: 0.4 ± 0.3 µM

CC(=O)NS(=O)(=O)c1ccc(N)cc1 [Sulfacetamide]
CC50 at 24 h [1]: > 1000 µM

Oc1ccc(/C=C/c2cc(O)cc(O)c2)cc1 [Resveratrol]
Inhibition of HCoV-229E infection (in words) ([3]; MRC-5 cells): inhibit 229E virus

CC(=O)Nc1nc(C)c(-c2ccc(Cl)c(S(=O)(=O)NCCO)c2)s1 [PIK93]
First cytotoxic conc. [4]: 20 µM
CC50 [2]: > 50 µM
IC50 [3, 10]: 4.2 ± 1.4 µM

CC(C)C[C@H](NC(=O)[C@H](Cc1ccccc1)NC(=O)c1cnccn1)B(O)O [Bortezomib (PS-341), Bortezomib]
First cytotoxic conc. [4]: 0.8 µM
CC50 at 24 h [1]: > 0.1 µM
IC50 [3, 9]: 0.0006 ± 0.0003 µM

CO[C@H]1C[C@@H]2CC[C@@H](C)[C@@](O)(O2)C(=O)C(=O)N2CCCC[C@H]2C(=O)O[C@H]([C@H](C)C[C@@H]2CC[C@@H](O)[C@H](OC)C2)CC(=O)[C@H](C)/C=C(\C)[C@@H](O)[C@@H](OC)C(=O)[C@H](C)C[C@H](C)/C=C/C=C/C=C/1C [Sirolimus]
Inhibition of HCoV-229E infection (in words) ([3]; MRC-5 cells): inhibit 229E virus

C[C@H]1O[C@@H](O[C@H]2[C@@H](O)C[C@H](O[C@H]3[C@@H](O)C[C@H](O[C@H]4CC[C@@]5(C)[C@H](CC[C@@H]6[C@@H]5CC[C@]5(C)[C@@H](C7=CC(=O)OC7)CC[C@]65O)C4)O[C@@H]3C)O[C@@H]2C)C[C@H](O)[C@@H]1O [Digitoxin]
First cytotoxic conc. [4]: 1.56 µM
CC50 at 24 h [1]: 0.0069 µM

C=C1C2CCC(C2)C1(C)C (stereo not drawn) [Camphene]
CC50 at 24 h [1]: 72000 µM

COC[C@H]1OC(=O)c2coc3c2[C@@]1(C)C1=C(C3=O)[C@@H]2CCC(=O)[C@@]2(C)C[C@H]1OC(C)=O [Wortmannin]
First cytotoxic conc. [4]: 25 µM
CC50 at 24 h [1]: > 50 µM
IC50 [3, 9]: 21.6 ± 15.6 µM

CCC(C)(C)C(=O)O[C@H]1C[C@@H](C)C=C2C=C[C@H](C)[C@H](CC[C@@H]3C[C@@H](O)CC(=O)O3)[C@H]21 [Simvastatin]
Inhibition of HCoV-229E infection (in words) ([3]; MRC-5 cells): inhibit 229E virus

COc1cc(-n2c(=S)[nH]c3ccccc3c2=O)c(Cl)cc1Cl [Mdivi-1]
First cytotoxic conc. [4]: 20 µM
CC50 [2]: 95.4 µM
IC50 [3, 10]: 11.7 ± 0.7 µM

CCC(CC)COC(=O)[C@H](C)N[P@](=O)(OC[C@H]1O[C@@](C#N)(c2ccc3c(N)ncnn23)[C@H](O)[C@@H]1O)Oc1ccccc1 [Remdesivir]
First cytotoxic conc. [4]: 100 µM

CC1(C)CC[C@]2(C(=O)O)CC[C@]3(C)C(=CC[C@@H]4[C@@]5(C)CC[C@H](O)C(C)(C)[C@@H]5CC[C@]43C)[C@@H]2C1 [Oleanolic acid]
CC50 at 24 h [1]: 25200 µM

COc1cc([C@H]2Oc3cc([C@H]4Oc5cc(O)cc(O)c5C(=O)[C@@H]4O)ccc3O[C@@H]2CO)ccc1O [SilibininA, Silibinin A]
Inhibition of HCoV-229E infection (in words) ([3]; MRC-5 cells): inhibit 229E virus

CC(=O)O[C@H]1C[C@H](O[C@H]2[C@@H](O)C[C@H](O[C@H]3[C@@H](O)C[C@H](O[C@H]4CC[C@@]5(C)[C@H](CC[C@@H]6[C@@H]5C[C@@H](O)[C@]5(C)[C@@H](C7=CC(=O)OC7)CC[C@]65O)C4)O[C@@H]3C)O[C@@H]2C)O[C@H](C)[C@H]1O[C@@H]1O[C@H](CO)[C@@H](O)[C@H](O)[C@H]1O [Lanatoside C]
Inhibition of HCoV-229E infection (in words) ([3]; MRC-5 cells): inhibit 229E virus

O=c1c(O)c(-c2cc(O)c(O)c(O)c2)oc2cc(O)cc(O)c12 [Myricetin]
CC50 at 24 h [1]: 434 µM

NCC(CC(=O)O)c1ccc(Cl)cc1 (stereo not drawn) [Baclogen]
CC50 [2]: > 1000 µM
Inhibition of HCoV-229E infection (in words) ([3]; MRC-5 cells): did not have an inhibitory effect

CO[C@H]1C[C@@H]2CC[C@@H](C)[C@@](O)(O2)C(=O)C(=O)N2CCCC[C@H]2C(=O)O[C@H]([C@H](C)C[C@@H]2CC[C@@H](OCCO)[C@H](OC)C2)CC(=O)[C@H](C)/C=C(\C)[C@@H](O)[C@@H](OC)C(=O)[C@H](C)C[C@H](C)/C=C/C=C/C=C/1C [Everolimus]
Inhibition of HCoV-229E infection (in words) ([3]; MRC-5 cells): inhibit 229E virus

CCc1c(-c2ccccc2)c(-c2ccccc2)nn1-c1ccccc1-c1cccc(OCC(=O)O)c1 [BMS309403]
Inhibition of HCoV-229E infection (in words) ([3]; MRC-5 cells): inhibited 229E but their CC50 was close to the IC50

CC(=O)Oc1ccccc1C(=O)O [Aspirin]
CC50 at 24 h [1]: 1100 µM
IC50 [3, 9]: 1000 µM

C[C@@H]1CC[C@H]2C(C)(C)[C@H]3C[C@@]12CC[C@@]3(C)O [alpha-cedrol]
Inhibition of HCoV-229E infection (in words) ([3]; MRC-5 cells): inhibited 229E but their CC50 was close to the IC50

OCC(S)CS (stereo not drawn) [Dimercaprol]
Inhibition of HCoV-229E infection (in words) ([3]; MRC-5 cells): inhibited 229E but their CC50 was close to the IC50

O=C1c2c(O)cc(O)cc2OC(c2ccc(O)c(O)c2)C1O (stereo not drawn) [Taxifolin]
Inhibition of HCoV-229E infection (in words) ([3]; MRC-5 cells): inhibit 229E virus

OC[C@H]1O[C@@H]2O[C@H]3[C@H](O)[C@@H](O)[C@@H](O[C@H]4[C@H](O)[C@@H](O)[C@@H](O[C@H]5[C@H](O)[C@@H](O)[C@@H](O[C@H]6[C@H](O)[C@@H](O)[C@@H](O[C@H]7[C@H](O)[C@@H](O)[C@@H](O[C@H]8[C@H](O)[C@@H](O)[C@@H](O[C@H]1[C@H](O)[C@H]2O)O[C@@H]8CO)O[C@@H]7CO)O[C@@H]6CO)O[C@@H]5CO)O[C@@H]4CO)O[C@@H]3CO [β-CD, ß-Cyclodextrin]
Inhibition of SARS-CoV-2 pseudovirus entry (in words) [8]: most potent

CCC(C)n1ncn(-c2ccc(N3CCN(c4ccc(OCC5COC(Cn6cncn6)(c6ccc(Cl)cc6Cl)O5)cc4)CC3)cc2)c1=O (stereo not drawn) [Itraconazole]
Inhibition of HCoV-229E infection (in words) ([3]; MRC-5 cells): inhibit 229E virus

CCCCCCCCCCC(C)(C)C(=O)Nc1c(OC)cc(OC)cc1OC [CI976]
First cytotoxic conc. [4]: 100 µM
CC50 [2]: 50.7 µM

CC(C)[C@@H]1NC(=O)[C@H](C)OC(=O)[C@@H](C(C)C)NC(=O)[C@@H](C(C)C)OC(=O)[C@H](C(C)C)NC(=O)[C@H](C)OC(=O)[C@@H](C(C)C)NC(=O)[C@@H](C(C)C)OC(=O)[C@H](C(C)C)NC(=O)[C@H](C)OC(=O)[C@@H](C(C)C)NC(=O)[C@@H](C(C)C)OC1=O [Valinomycin]
First cytotoxic conc. [4]: 0.32 µM
CC50 at 24 h [1]: 12.5 µM
IC50 [3, 9]: 2.5 ± 0.2 µM

Gingenoside RB1
First cytotoxic conc. [4]: 50 µM
CC50 [2]: > 1000 µM
IC50 [3, 10]: 48.3 ± 2.1 µM
